The record followed here is ChEMBL document CHEMBL1152452, “Modifications incorporated in CpG motifs of oligodeoxynucleotides lead to antagonist activity of toll-like receptors 7 and 9” (2009).

Assay [1] deals with T1, Toll-like receptor 9 (Mus musculus) (UniProt Q9EQU3).
T1 sequence (whole entry): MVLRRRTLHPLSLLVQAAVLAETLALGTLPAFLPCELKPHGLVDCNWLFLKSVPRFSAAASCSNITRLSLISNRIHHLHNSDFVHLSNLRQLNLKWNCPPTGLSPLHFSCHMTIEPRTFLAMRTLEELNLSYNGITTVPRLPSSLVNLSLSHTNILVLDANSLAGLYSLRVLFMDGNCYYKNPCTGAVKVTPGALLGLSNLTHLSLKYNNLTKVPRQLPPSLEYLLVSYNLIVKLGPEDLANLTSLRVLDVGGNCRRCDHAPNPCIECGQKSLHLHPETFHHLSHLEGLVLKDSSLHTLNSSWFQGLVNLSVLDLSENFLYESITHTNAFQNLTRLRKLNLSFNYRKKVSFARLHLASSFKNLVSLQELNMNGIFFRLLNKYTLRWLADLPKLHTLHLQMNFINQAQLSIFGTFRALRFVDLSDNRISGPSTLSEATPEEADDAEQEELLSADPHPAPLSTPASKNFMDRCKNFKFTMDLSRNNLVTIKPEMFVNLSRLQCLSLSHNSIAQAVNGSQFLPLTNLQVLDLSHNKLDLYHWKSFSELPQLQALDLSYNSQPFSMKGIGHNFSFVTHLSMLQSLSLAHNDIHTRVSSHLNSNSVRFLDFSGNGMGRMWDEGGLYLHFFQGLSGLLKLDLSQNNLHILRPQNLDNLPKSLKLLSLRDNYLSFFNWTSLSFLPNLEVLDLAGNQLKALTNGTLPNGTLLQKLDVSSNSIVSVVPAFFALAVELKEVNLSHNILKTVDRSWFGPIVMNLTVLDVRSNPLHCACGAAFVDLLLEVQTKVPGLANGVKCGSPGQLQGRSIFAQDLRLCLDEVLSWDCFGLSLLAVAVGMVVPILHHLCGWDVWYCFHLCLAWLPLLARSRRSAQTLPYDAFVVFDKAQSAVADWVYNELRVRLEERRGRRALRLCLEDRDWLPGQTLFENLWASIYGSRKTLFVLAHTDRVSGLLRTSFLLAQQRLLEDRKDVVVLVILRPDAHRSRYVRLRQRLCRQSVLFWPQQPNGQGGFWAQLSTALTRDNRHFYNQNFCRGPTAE
In words: Activation of mouse TLR9 expressed in HEK293 cells assessed as NF-kappaB level at 0.1 ug/mL after 18 hrs by reporter gene assay. It is filed as cell-based. The method, boiled down:
(§1)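 HEK293 cells stably expressing mouse TLR9 were transiently transfected with a SEAP reporter for 6 h, then stimulated with ODN at 0.1, 0.3 or 1 μg/mL for 18 h. Reporter expression is given as fold change in NF-κB activity over medium. Representative of two independent experiments.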

Assay [2] concerns the target T1, Toll-like receptor 9 (Mus musculus). In words: Activation of mouse TLR9 expressed in HEK293 cells assessed as NF-kappaB level at 0.3 ug/mL after 18 hrs by reporter gene assay. It is filed as cell-based. The method, boiled down:
as §1

The subject of a further assay is J774. In words: Inhibition of 5'-CTATCTGACGTTCTCTGT-3'-activated NF-kappaB activity in mouse J774 cells at 2.5 ug/ml after 1 hr by EMSA. It counts as cell-based. An outline of the steps: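 J774 murine macrophages were grown in DMEM with 10% FBS and antibiotics, plated at 5 × 10^6 cells/well, and co-incubated for 1 h with the agonist ODN (0.5 µg/mL) and test ODN (2.5 µg/mL). Nuclear extracts were prepared and NF-κB binding was analysed by EMSA on native polyacrylamide gels with autoradiography.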

The subject of assay [3] is Splenocyte. The assay is described as follows: Immunostimulatory activity in C57BL/6 mouse splenocytes assessed as induction of IL12 secretion at 2 to 10 ug/ml after 24 hrs by sandwich ELISA. It counts as functional, cell-based. An outline of the steps:
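C57BL/6 splenocytes (mice 5–8 weeks) at 5 × 10^6 cells/mL in RPMI complete medium. ODNs dissolved in PBS were added and the cells incubated at 37 °C for 24 h. Supernatant IL-12 or IL-6 was measured by sandwich ELISA. Runs were done two or three times, in duplicate per concentration.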

Assay [4] concerns Mus musculus. The assay is described as follows: Immunostimulatory activity in C57BL/6 mouse assessed as induction of TNFalpha level in serum at 2 mg/kg, sc after 2 hrs by Luminex multiplex assay. It is filed as functional, organism-based. Also on record: dose 2 mg/kg. An outline of the steps: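 Female C57BL/6 mice, 5–6 weeks old, n = 3, received a single 2 mg/kg subcutaneous ODN injection in the right flank. Blood was taken by retro-orbital bleeding 2 h later. Naive mice served as baseline. Representative of three experiments.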

Assay [5] has as its system Mus musculus. In words: Immunostimulatory activity in C57BL/6 mouse assessed as inhibition of 5'-CTATCTGACGTTCTCTGT-3'-induced MIP-1alpha production in serum at 2 mg/kg, sc administered 24 hrs prior to 5'-CTATCTGACGTTCTCTGT-3' challenge measured after 2 hrs by Luminex multiplex assay. Also noted: dose 2 mg/kg. It is filed as functional, organism-based. The method, boiled down: (§2)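 C57BL/6 mice received 2 mg/kg ODN sc in one flank. After 24 h, the TLR9 agonist ODN was given at 0.5 mg/kg sc in the opposite flank. Blood was drawn 2 h later and serum cytokines/chemokines were quantified by Luminex multiplex assay. Percent inhibition was taken against the agonist alone. Representative of three experiments.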

For assay [6], the system named is Mus musculus. In words: Immunostimulatory activity in C57BL/6 mouse assessed as inhibition of 5'-CTATCTGACGTTCTCTGT-3'-induced TNFalpha production in serum at 2 mg/kg, sc administered 24 hrs prior to 5'-CTATCTGACGTTCTCTGT-3' challenge measured after 2 hrs by Luminex multiplex assay. It counts as functional, organism-based. Also on record: dose 2 mg/kg. The method, boiled down: as §2

Assay [7] relates to Mus musculus. The assay is described as follows: Immunostimulatory activity in C57BL/6 mouse assessed as inhibition of 5'-CTATCTGACGTTCTCTGT-3'-induced IL10 production in serum at 2 mg/kg, sc administered 24 hrs prior to 5'-CTATCTGACGTTCTCTGT-3' challenge measured after 2 hrs by Luminex multiplex assay. It counts as functional, organism-based. Also on record: dose 2 mg/kg. An outline of the steps: as §2

Assay [8] deals with Mus musculus. In words: Immunostimulatory activity in C57BL/6 mouse assessed as inhibition of 5'-CTATCTGACGTTCTCTGT-3'-induced MCP1 production in serum at 2 mg/kg, sc administered 24 hrs prior to 5'-CTATCTGACGTTCTCTGT-3' challenge measured after 2 hrs by Luminex multiplex assay. Also noted: dose 2 mg/kg. It is filed as functional, organism-based. An outline of the steps:
as §2

Assay [9] has as its system Mus musculus. The assay is described as follows: Immunostimulatory activity in C57BL/6 mouse assessed as inhibition of 5'-CTATCTGACGTTCTCTGT-3'-induced KC production in serum at 2 mg/kg, sc administered 24 hrs prior to 5'-CTATCTGACGTTCTCTGT-3' challenge measured after 2 hrs by Luminex multiplex assay. It counts as functional, organism-based. Also on record: dose 2 mg/kg. An outline of the steps:
as §2

The subject of assay [10] is Splenocyte. The assay is described as follows: Inhibition of 5'-CTATCTGACGTTCTCTGT-3'-induced IL12 secretion in C57BL/6 mouse splenocytes at 4 ug/ml after 24 hrs by sandwich ELISA. It counts as functional, cell-based. An outline of the steps:
(§3)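 Splenocytes from 5–8-week C57BL/6 mice, 5 × 10^6 cells/mL in RPMI complete medium, were co-incubated with the TLR9 agonist ODN (1 µg/mL) plus test ODN at 1 or 4 µg/mL, or over a concentration series, at 37 °C for 24 h. Supernatant IL-12 or IL-6 was measured by sandwich ELISA. Runs were done in duplicate, with three independent experiments.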

Assay [11] has as its system Splenocyte. The assay is described as follows: Inhibition of 5'-CTATCTGACGTTCTCTGT-3'-induced IL6 secretion in C57BL/6 mouse splenocytes at 4 ug/ml after 24 hrs by sandwich ELISA. It counts as functional, cell-based. An outline of the steps:
as §3

The source made the active and inactive calls. No cut-off for these calls is given here.

As for `COC1[C@H](n2cnc3c(=O)[nH]c(N)nc32)O[C@H](COP(=O)(S)O[C@H]2C[C@H](n3cc(C)c(N)nc3=O)O[C@@H]2COP(=O)(S)O[C@H]2C[C@H](n3cnc4c(N)ncnc43)O[C@@H]2COP(=O)(S)O[C@H]2C[C@H](n3cnc4c(=O)[nH]c(N)nc43)O[C@@H]2COP(=O)(S)O[C@H]2C[C@H](n3cc(C)c(=O)[nH]c3=O)O[C@@H]2COP(=O)(S)O[C@H]2C[C@H](n3ccc(N)nc3=O)O[C@@H]2COP(=O)(S)O[C@H]2C[C@H](n3cc(C)c(=O)[nH]c3=O)O[C@@H]2COP(=O)(S)O[C@H]2C[C@H](n3cnc4c(N)ncnc43)O[C@@H]2COP(=O)(S)O[C@H]2C[C@H](n3cc(C)c(=O)[nH]c3=O)O[C@@H]2COP(=O)(S)O[C@H]2C[C@H](n3ccc(N)nc3=O)O[C@@H]2CO)[C@H]1OP(=O)(S)OC[C@H]1O[C@@H](n2cc(C)c(=O)[nH]c2=O)C[C@@H]1OP(=O)(S)OC[C@H]1O[C@@H](n2cc(C)c(=O)[nH]c2=O)C[C@@H]1OP(=O)(S)OC[C@H]1O[C@@H](n2ccc(N)nc2=O)C[C@@H]1OP(=O)(S)OC[C@H]1O[C@@H](n2cc(C)c(=O)[nH]c2=O)C[C@@H]1OP(=O)(S)OC[C@H]1O[C@@H](n2ccc(N)nc2=O)C[C@@H]1OP(=O)(S)OC[C@H]1O[C@@H](n2cc(C)c(=O)[nH]c2=O)C[C@@H]1OP(=O)(S)OC[C@H]1O[C@@H](n2cnc3c(=O)[nH]c(N)nc32)C[C@@H]1OP(=O)(S)OC[C@H]1O[C@@H](n2cc(C)c(=O)[nH]c2=O)C[C@@H]1O` (some centres not stated), the outcome (in assay [1]; in assay [2]; in the assay with Mus musculus [4]) was inactive. In addition, the outcome with J774, in the assay with Splenocyte [3], in the assay on Mus musculus [5], in the assay with Mus musculus [6], with Mus musculus [7] and with Mus musculus [8] was Active. Also, the outcome in the assay on Mus musculus [9] was Active.
Turning to `Cc1cn([C@@H]2O[C@H](COP(=O)(S)O[C@H]3C[C@H](n4ccc(N)nc4=O)O[C@@H]3COP(=O)(S)O[C@H]3C[C@H](n4cc(C)c(=O)[nH]c4=O)O[C@@H]3COP(=O)(S)O[C@H]3C[C@H](n4ccc(N)nc4=O)O[C@@H]3COP(=O)(S)O[C@H]3C[C@H](n4cc(C)c(=O)[nH]c4=O)O[C@@H]3COP(=O)(S)O[C@H]3C[C@H](n4cc(C)c(=O)[nH]c4=O)O[C@@H]3COP(=O)(S)O[C@H]3C[C@H](n4cnc5c(=O)[nH]c(N)nc54)O[C@@H]3COP(=O)(S)O[C@H]3C[C@H](n4ccc(N)nc4=O)O[C@@H]3COP(=O)(S)O[C@H]3C[C@H](n4cnc5c(N)ncnc54)O[C@@H]3COP(=O)(S)O[C@H]3C[C@H](n4cnc5c(=O)[nH]c(N)nc54)O[C@@H]3COP(=O)(S)O[C@H]3C[C@H](n4cc(C)c(=O)[nH]c4=O)O[C@@H]3COP(=O)(S)O[C@H]3C[C@H](n4ccc(N)nc4=O)O[C@@H]3COP(=O)(S)O[C@H]3C[C@H](n4cc(C)c(=O)[nH]c4=O)O[C@@H]3COP(=O)(S)O[C@H]3C[C@H](n4cnc5c(N)ncnc54)O[C@@H]3COP(=O)(S)O[C@H]3C[C@H](n4cc(C)c(=O)[nH]c4=O)O[C@@H]3COP(=O)(S)O[C@@H]3C[C@@H](n4ccc(N)nc4=O)O[C@H]3CO)[C@@H](OP(=O)(S)OC[C@H]3O[C@@H](n4cnc5c(=O)[nH]c(N)nc54)C[C@@H]3OP(=O)(S)OC[C@H]3O[C@@H](n4cc(C)c(=O)[nH]c4=O)C[C@@H]3O)[C@H]2O)c(=O)[nH]c1=O` (some centres not stated), the result (in assay [1]; in assay [2]; with Mus musculus [4]) was inactive. Also, the result with J774, in the assay on Splenocyte [3], with Splenocyte [10], in the assay on Splenocyte [11], in the assay on Mus musculus [5] and with Mus musculus [6] was Active. For the same molecule, the outcome in the assay on Mus musculus [7], in the assay on Mus musculus [8] and in the assay on Mus musculus [9] was Active.
On to `COC1[C@H](n2cc(C)c(N)nc2=O)O[C@H](COP(=O)(S)O[C@H]2C[C@H](n3cnc4c(N)ncnc43)O[C@@H]2COP(=O)(S)O[C@H]2C[C@H](n3cnc4c(=O)[nH]c(N)nc43)O[C@@H]2COP(=O)(S)O[C@H]2C[C@H](n3cc(C)c(=O)[nH]c3=O)O[C@@H]2COP(=O)(S)O[C@H]2C[C@H](n3ccc(N)nc3=O)O[C@@H]2COP(=O)(S)O[C@H]2C[C@H](n3cc(C)c(=O)[nH]c3=O)O[C@@H]2COP(=O)(S)O[C@H]2C[C@H](n3cnc4c(N)ncnc43)O[C@@H]2COP(=O)(S)O[C@H]2C[C@H](n3cc(C)c(=O)[nH]c3=O)O[C@@H]2COP(=O)(S)O[C@H]2C[C@H](n3ccc(N)nc3=O)O[C@@H]2CO)[C@H]1OP(=O)(S)OC[C@H]1O[C@@H](n2cnc3c(=O)[nH]c(N)nc32)C[C@@H]1OP(=O)(S)OC[C@H]1O[C@@H](n2cc(C)c(=O)[nH]c2=O)C[C@@H]1OP(=O)(S)OC[C@H]1O[C@@H](n2cc(C)c(=O)[nH]c2=O)C[C@@H]1OP(=O)(S)OC[C@H]1O[C@@H](n2ccc(N)nc2=O)C[C@@H]1OP(=O)(S)OC[C@H]1O[C@@H](n2cc(C)c(=O)[nH]c2=O)C[C@@H]1OP(=O)(S)OC[C@H]1O[C@@H](n2ccc(N)nc2=O)C[C@@H]1OP(=O)(S)OC[C@H]1O[C@@H](n2cc(C)c(=O)[nH]c2=O)C[C@@H]1OP(=O)(S)OC[C@H]1O[C@@H](n2cnc3c(=O)[nH]c(N)nc32)C[C@@H]1OP(=O)(S)OC[C@H]1O[C@@H](n2cc(C)c(=O)[nH]c2=O)C[C@@H]1O` (some centres not stated), for which the result (in [1]; in [2]; in the assay on Mus musculus [4]) was inactive. Further, the result with J774, in the assay with Splenocyte [3], in the assay on Mus musculus [5], in the assay on Mus musculus [6], in the assay with Mus musculus [7] and in the assay with Mus musculus [8] was Active. In addition, the result with Mus musculus [9] was Active.
